This is a sample that favours compounds with a hit; in the whole collection about 2% have one here.
VLA-4 inh – inhibition in human VLA-4 binding assay, primary screen, VLA-4 allosteric modulator project, MLPCN library, flow cytometry, VLA-4 expressing cells; ligand binding flow cytometry; inhibition, % (about 7 µM as worked out from the volumes in the protocol); 330,000 tested, 0.2% active; AID 2557, 2010; in the data active = inhibition above about 50%
MT1-MMP act inh – blockers of MT1-MMP proenzyme processing, primary screen, HT1080 RFP-PRO-GFP cells, GFP/RFP fluorescence. GFP/RFP ratio change, % at 20 µM. GFP/RFP ratio fluorescence, overnight; percent of plate control window, DMSO zero. 360,000 tested, 0.061% active. AID 651647, 2012;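 active = GFP/RFP ratio change of at least 30% with cell ATP level not reduced by more than half and red fluorescence within 50% of control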
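Test system: HT1080 RFP-PRO-GFP cells; Benchmarks: DMSO and RFP-L50D-GFP cell wells; Timing: cells overnight before dosing, compound overnight, 37 °C, 5% CO2; Compound: one 20 µM compound dose with 1% DMSO; Read-out: GFP/RFP fluorescence ratio.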
DAGLB inh – DAGLB lipase inhibitors, primary screen, biochemical, fluorescence, HTS | Diacylglycerol lipase-beta (Homo sapiens), Q8NCG7 | HEK293T DAGLB membrane lysate, EnzChek fluorogenic substrate | inhibition, % at 5.17 µM | 340,000 tested, 0.059% active; in the data active = inhibition above about 34%
Target sequence (Q8NCG7 whole entry, looked up): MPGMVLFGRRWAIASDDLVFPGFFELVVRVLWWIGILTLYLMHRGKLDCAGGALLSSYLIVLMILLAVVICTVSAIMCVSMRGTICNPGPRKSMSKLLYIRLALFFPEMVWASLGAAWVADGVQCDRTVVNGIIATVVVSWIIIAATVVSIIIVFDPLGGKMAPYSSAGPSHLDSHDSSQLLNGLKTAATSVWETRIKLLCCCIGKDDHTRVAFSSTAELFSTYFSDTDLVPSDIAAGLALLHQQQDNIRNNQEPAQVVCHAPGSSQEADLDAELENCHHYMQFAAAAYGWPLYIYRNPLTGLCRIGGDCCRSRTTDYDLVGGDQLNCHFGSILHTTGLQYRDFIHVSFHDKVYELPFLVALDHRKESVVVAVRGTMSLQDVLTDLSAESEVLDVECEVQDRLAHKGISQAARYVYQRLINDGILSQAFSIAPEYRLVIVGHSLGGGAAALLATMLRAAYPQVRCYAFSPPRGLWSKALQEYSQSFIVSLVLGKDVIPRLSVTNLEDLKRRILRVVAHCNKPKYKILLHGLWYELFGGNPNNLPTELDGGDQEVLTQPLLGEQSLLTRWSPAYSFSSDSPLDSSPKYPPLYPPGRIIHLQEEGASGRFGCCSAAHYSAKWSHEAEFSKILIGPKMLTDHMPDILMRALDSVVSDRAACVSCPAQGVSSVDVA
FGF22 binding – binders of human FGF22 protein, primary screen, FGF22 synaptogenesis inhibitor project, biophysical, thermal shift, single point | Fibroblast growth factor 22 (Homo sapiens), Q9HCT0 | recombinant FGF22 thermal shift, SYPRO orange fluorescence; percent of sucrose octasulfate shift, DMSO zero | activity (Tm shift, normalised), % at 9.99 µM | 340,000 tested, 1.5% active;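 active = mean Tm shift, scaled 0 neutral to 100 positive control, at about 1.3% or above, every replicate too, limit read from the data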
Exocytosis inh – LAMP-1 surface exposure blockers, TALL-104 cells – cell-based, flow cytometry, MLPCN library, primary screen; TALL-104 LAMP-1 surface exposure; cells stimulated with thapsigargin and PMA; inhibition, % at 10 µM; 360,000 tested, 0.66% active; AID 651702, 2012;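 active = inhibition above about 55%, limit read from the data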
ABCB6 inh 2 – ABCB6 transporter inhibitors, primary screen, K562-ABCB6 cells, flow cytometry, MLPCN library; ATP-binding cassette sub-family B member 6 (Homo sapiens), Q9NP58; K562-ABCB6 porphyrin accumulation, 1 h; active compounds read low; fluorescence ratio to DMSO, % at 10 µM; 360,000 tested, 0.19% active; AID 602162, 2011;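 active = fluorescence ratio to DMSO below 75%, the collection mean minus 3 SD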;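 also: signal is porphyrin accumulated inside mitochondria; lower ratio means ABCB6 inhibition with less porphyrin fluorescence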
Large screens that a line does not name were inactive.

O=C(c1ccco1)N1CCN(Cc2cc(=O)c(OCc3ccccc3F)co2)CC1	FGF22 binding 65.6
COc1ccc2c3c(n(C)c2c1)[C@H](CO)N(Cc1cccnc1)CC31CN(C(=O)NC(C)C)C1	none (no result: VLA-4 inh, MT1-MMP act inh, DAGLB inh, Exocytosis inh, ABCB6 inh 2)
Cc1ccc(C2=C/C(=C/c3cccnc3)C(=O)O2)c(C)c1	FGF22 binding 44
COCCCNCC(O)COc1cccc2[nH]c(C)cc12 (centres undefined)	FGF22 binding 1.4
Cc1onc(-c2ccccc2)c1C(=O)NNC(=S)NC(=O)/C=C/c1ccccc1	ABCB6 inh 2 74.0
CO[C@@H]1CN(C)C(=O)c2cc(NS(=O)(=O)c3ccccc3)ccc2OC[C@@H](C)N(Cc2ccccn2)C[C@H]1C	none (no result: VLA-4 inh, MT1-MMP act inh, DAGLB inh, Exocytosis inh, ABCB6 inh 2)
COc1ccc(COCC23N=C4SCc5ccccc5CN4[C@H](c4ccccc4O2)[C@H]3CO)cc1	none (no result: VLA-4 inh, MT1-MMP act inh, DAGLB inh, Exocytosis inh, ABCB6 inh 2)
Cc1ccc(C(C)C)c(OCC(=O)NN=C2CCCC2)c1	none
Cc1ccc(S(=O)(=O)N[C@H](C(=O)NCCN=[N+]=[N-])C(C)C)cc1	none (no result: VLA-4 inh, MT1-MMP act inh, DAGLB inh, Exocytosis inh, ABCB6 inh 2)
Cc1oc2c(c1C(=O)c1ccc(Cl)cc1)C(=O)C(=O)c1ccccc1-2	Exocytosis inh 104 (no result: VLA-4 inh, FGF22 binding)
CO[C@@H]1CN(C)C(=O)c2cc(NC(=O)c3ccc4c(c3)OCO4)ccc2OC[C@H](C)N(CC2CC2)C[C@@H]1C	none (no result: VLA-4 inh, MT1-MMP act inh, DAGLB inh, Exocytosis inh, ABCB6 inh 2)
C[C@H]1CCCCO[C@H](CN(C)C(=O)Nc2ccc(F)cc2)[C@@H](C)CN([C@@H](C)CO)C(=O)c2cc(NS(=O)(=O)c3cccs3)ccc2O1	none (no result: VLA-4 inh, MT1-MMP act inh, DAGLB inh, Exocytosis inh, ABCB6 inh 2)
C[C@H](CO)N1C[C@H](C)[C@@H](CN(C)C(=O)CC2CC2)Oc2cc(C#CC(C)(C)O)ccc2S1(=O)=O	none (no result: VLA-4 inh, MT1-MMP act inh, DAGLB inh, Exocytosis inh, ABCB6 inh 2)
COc1ccc(C2c3[nH]c4ccccc4c3CCN2C(=O)c2cc3ncccn3n2)c(F)c1 (centres undefined)	FGF22 binding 43
C[C@H]1CN([C@@H](C)CO)C(=O)c2cc(NC(=O)Cc3ccccc3)ccc2O[C@@H]1CN(C)Cc1ccc(Oc2ccccc2)cc1	none (no result: VLA-4 inh, MT1-MMP act inh, DAGLB inh, Exocytosis inh, ABCB6 inh 2)
CC(C)CC(N)c1csc(Nc2ccccn2)n1 (centres undefined)	none (no result: VLA-4 inh, DAGLB inh)
CCOc1cccc(-c2cc(N3CCN(CCO)CC3)n3nccc3n2)c1	none (no result: VLA-4 inh, DAGLB inh)
CNC[C@@H]1Oc2c(NS(=O)(=O)c3c(C)noc3C)cccc2C(=O)N([C@H](C)CO)C[C@H]1C	none (no result: VLA-4 inh, MT1-MMP act inh, DAGLB inh, Exocytosis inh, ABCB6 inh 2)
C/C=C/c1cnc2c(c1)C(=O)N([C@@H](C)CO)C[C@H](C)[C@H](CN(C)S(=O)(=O)c1ccc(F)cc1)O2	none (no result: VLA-4 inh, MT1-MMP act inh, DAGLB inh, Exocytosis inh, ABCB6 inh 2)
C[C@@H]1CN([C@H](C)CO)C(=O)c2c(c3ccccc3n2C)-c2ccccc2CO[C@H]1CN(C)Cc1ccc(Cl)c(Cl)c1	none (no result: VLA-4 inh, MT1-MMP act inh, DAGLB inh, Exocytosis inh, ABCB6 inh 2)
CC(=O)C1=C(O)C(=O)N(c2ccc(S(=O)(=O)Nc3nccs3)cc2)C1c1ccc([N+](=O)[O-])cc1 (centres undefined)	none
CC(CCCC(C)(C)O)NC(=O)c1ccc(OC2CCN(C(=O)C3CC3)CC2)cc1 (centres undefined)	FGF22 binding 43
COc1ccc(CN2CCN(CC=C(C)C)C(CCO)C2)cc1Cn1cccn1 (centres undefined)	FGF22 binding 43.6
COc1ccc(-c2[nH]ncc2[C@@H]2C[C@H]3CN(Cc4ccccc4C)C(=O)[C@]34CCCN24)cc1	FGF22 binding 43.5
CCCNC(=O)Cn1c(-c2ccc(F)cc2)cc(C(=O)OCC)c1C	FGF22 binding 43
Cc1ccc([N+](=O)[O-])cc1S(=O)(=O)N1CCN(C)CC1	none
Cc1ccc(-c2csc(NC(=O)c3cc([N+](=O)[O-])ccc3N3CCOCC3)n2)cc1	none
COc1ccc(N2CCN(C(=S)Nc3ccccc3)CC2)cc1	none
Cc1ccnc(NC(=O)c2cccc([N+](=O)[O-])c2C)c1	FGF22 binding 43
